These results are taken from ChEMBL document CHEMBL1142819, “Synthesis of benzoyl phenyl benzoates as effective inhibitors for phospholipase A2 and hyaluronidase enzymes” (Bioorg Med Chem Lett, 2005).

Test [1] addresses Acidic phospholipase A2 EC-I (Echis carinatus, UniProt Q7T3S7). Description: In vitro inhibitory concentration against phospholipase A2 of Echis carinatus venom.
A short description of test [2]: In vitro Inhibitory concentration against phospholipase A2 activity of synovial fluid. Also on record: species or system Homo sapiens.
For test [3], the system named is Naja naja. Description: Percent inhibition of hyaluronidase from Naja naja naja venom. Also on record: concentration or dose not given beside the values. The settings on record: concentration not given here.
In test [4] the test system is Protobothrops elegans. Kind of test: Percent inhibition of hyaluronidase from Trimeresurus elegans venom. The arrangement: concentration or dose not given beside the values. As to conditions: concentration not given here.
Test [5] deals with Daboia russelii russelii. Kind of test: Percent inhibition of hyaluronidase from Vipera russelli russelli venom; NI = No inhibition.
Test [6] deals with Mus musculus. Description: Edema ratio expressed as weight of edematous leg to 100/weight of normal leg in mice upon injection of 300 uM compound preincubated with 1 ug phospholipase A2 of Synovial fluid at 37 C for 1 hr into the mice foot pads. Type of test: functional. The procedure, abridged:
(§1)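 Each PLA2 enzyme (1 µg) was preincubated with compound (300 µM) at 37 °C for 1 h, then injected into the right hind footpad of mice (22–24 g) in saline. The left footpad received saline as control. After 45 min the mice were killed, and both legs were cut at the ankle and weighed. Edema ratio = edematous leg weight × 100 / normal leg weight. Results given as mean SD (n = 4); Student's t test, P < 0.05.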

The subject of test [7] is Mus musculus. Kind of test: Edema ratio expressed as weight of edematous leg to 100/weight of normal leg in mice upon injection of 300 uM compound pre-incubated with 1 ug phospholipase A2 of Naja melanoleuca at 37 degree C for 1 h into mice foot pads. Type of test: functional. The gist of the method:
as §1

A further test deals with T1, Basic phospholipase A2 1 (Naja melanoleuca, UniProt P00599).
T1 sequence (P00599 whole entry): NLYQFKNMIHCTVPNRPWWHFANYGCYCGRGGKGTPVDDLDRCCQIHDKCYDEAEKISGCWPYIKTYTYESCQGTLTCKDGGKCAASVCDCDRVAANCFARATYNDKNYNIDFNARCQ
Kind of test: In vitro inhibitory concentration against phospholipase A2 of Naja melanoleuca venom.

Test [8] addresses T2, Basic phospholipase A2 PLA-A (Trimeresurus flavoviridis, UniProt P59264).
T2 sequence (P59264 whole entry): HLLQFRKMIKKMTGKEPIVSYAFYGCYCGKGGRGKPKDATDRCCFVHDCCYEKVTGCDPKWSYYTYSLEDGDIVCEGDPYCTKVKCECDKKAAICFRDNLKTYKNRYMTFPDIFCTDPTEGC
Kind of test: In vitro inhibitory concentration against phospholipase A2 of Trimeresurus flavoviridis venom. Also on record: species or system Protobothrops flavoviridis.

In test [9] the test system is Mus musculus. Kind of test: Edema ratio expressed as weight of edematous leg to 100/weight of normal leg in mice upon injection of 300 uM compound pre-incubated with 1 ug phospholipase A2 of Echis carinatus at 37 C for 1 h into the mice foot pads. The format is functional. The gist of the method: as §1
Test [10] deals with Daboia russelii russelii. Kind of test: Percent inhibition of hyaluronidase from Vipera russelli russelli venom. The arrangement: concentration or dose not given beside the values. The settings on record: concentration not given here.
For test [11], the system named is Mus musculus. Description: Edema ratio expressed as weight of edematous leg to 100/weight of normal leg in mice upon injection of 300 uM compound preincubated with 1 ug phospholipase A2 of Trimeresurus flavoviridis at 37 C for 1 hr into the mice foot pads. The format is functional. The gist of the method:
as §1

In the next test the test system is Naja melanoleuca. Kind of test: Percent inhibition of hyaluronidase from Naja melanoleuca venom; NI = No inhibition.
The subject of test [12] is Protobothrops elegans. Description: Percent inhibition of hyaluronidase from Trimeresurus elegans venom; NI = No inhibition.
Test [13] relates to Naja naja. Description: Percent inhibition of hyaluronidase from Naja naja naja venom; NI = No inhibition.

pIC50: −log10 of the molar value. Calls of active or inactive are those of the source. The calls are words filed in the database; no cut-off is given here.

Acidic phospholipase A2 EC-I, sequence (Q7T3S7 17-136 limits assumed): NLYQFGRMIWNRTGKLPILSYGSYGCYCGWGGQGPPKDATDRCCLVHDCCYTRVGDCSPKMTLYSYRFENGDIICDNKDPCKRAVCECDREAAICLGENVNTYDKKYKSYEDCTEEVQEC

`Cc1ccc(OC(=O)c2ccccc2C)c(C(=O)c2ccccc2C)c1`: the negative logarithm of the IC50 (pIC50) is 3.98 in [1], 4.07 in test [2], 4.01 at Basic phospholipase A2 1 and 3.86 in test [8]. For the same compound, the inhibition amounted to 58.7% with Naja naja [3] and 42.4% with Protobothrops elegans [4]. Besides, in the test with Daboia russelii russelii [5], the inhibition entry was “inactive”. Also, the Ratio with Mus musculus [6] is reported as 106; in the test with Mus musculus [7], 102.
Turning to `O=C(Oc1ccc(Cl)cc1C(=O)c1cccc(Cl)c1Cl)c1ccccc1`, the pIC50 in [1] was 4.40; in test [2] it was 4.49; on Basic phospholipase A2 1, 4.28; in test [8] it was 4.34. For the same compound, the inhibition in the test with Naja naja [3] amounted to 85.3%; in the test with Protobothrops elegans [4], 76.8%; with Daboia russelii russelii [10], 71.6%. In addition, the Ratio with Mus musculus [9] came to 103; with Mus musculus [6] it was 102; in the test with Mus musculus [7] it was 104; with Mus musculus [11], 105.
As for `Cc1ccc(C(=O)Oc2ccc(C(=O)c3ccccc3C)cc2C)cc1`, the pIC50 in test [1] is 4.06; in test [2] it was 4.25; at Basic phospholipase A2 1, 4.14; in test [8], 4.12. Moreover, the inhibition stood at 42.4% in the test on Naja naja [3], 48.9% in the test with Protobothrops elegans [4] and 36.9% in the test with Daboia russelii russelii [10]. For the same compound, in the test on Mus musculus [6], the Ratio came to 101.
With `C[C@H]1[C@H](C)CC[C@]2(C(=O)O)CC[C@]3(C)C(=CC[C@@H]4[C@@]5(C)CC[C@H](O)C(C)(C)[C@@H]5CC[C@]43C)[C@H]12` [URSOLIC ACID], the negative-log IC50 (pIC50) in test [1] was 5.64; at Basic phospholipase A2 1, 5.54.
Consider `Cc1ccc(C(=O)Oc2ccc(C)cc2C(=O)c2ccc(C)cc2)cc1`, for which the pIC50 in [1] was 4.02; in test [2] it was 3.91; on Basic phospholipase A2 1, 4.24; in test [8], 3.97. For the same compound, the inhibition in the test with Naja naja [3] was 69.3%; in the test with Protobothrops elegans [4] it was 76.8%; in the test on Daboia russelii russelii [10], 46%. Besides, in the test with Mus musculus [7], the Ratio turned out to be 103. Besides, in the test on Naja melanoleuca, the inhibition result was “inactive”.
For the compound `Cc1ccc(OC(=O)c2ccccc2)c(C(=O)c2ccccc2)c1`, the pIC50 was 4.03 in test [1], 4.34 in test [2], 4.22 on Basic phospholipase A2 1 and 4.16 in test [8]. For the same compound, the inhibition was 13.9% in the test with Naja naja [3] and 28.2% with Daboia russelii russelii [10]. Further, the inhibition result with Protobothrops elegans [12] and in the test with Naja melanoleuca was “inactive” each time. In addition, the results for the Ratio in the test on Mus musculus [6] and with Mus musculus [11] were 109 and 105, respectively.
In the case of `Cc1cc(C(=O)c2cccc(Cl)c2Cl)ccc1OC(=O)c1ccccc1`, the negative-log IC50 (pIC50) in test [1] is 3.95; in test [2] it was 3.81; against Basic phospholipase A2 1, 3.88; in [8], 4.05. Besides, the inhibition turned out to be 33.1% in the test on Protobothrops elegans [4] and 26.2% with Daboia russelii russelii [10]. In addition, in the test on Naja naja [13], the inhibition result was “inactive”.
`Cc1ccc(OC(=O)c2cccc(Cl)c2)c(C(=O)c2cccc(Cl)c2)c1`: the pIC50 in [1] was 5.64; in test [2] it was 5.60; on Basic phospholipase A2 1 it was 5.54; in test [8], 5.60. The values for the inhibition in the test with Naja naja [3], with Protobothrops elegans [4] and with Daboia russelii russelii [10] were 89.3%, 92.5% and 87.8%, respectively. Further, the Ratio came out at 101 in the test on Mus musculus [9], 101 in the test on Mus musculus [6], 101 with Mus musculus [7] and 102 in the test on Mus musculus [11].
